Source: the EternaBench riboswitch data

Tested on: MS2 coat protein
Test: apparent Kd, MS2 coat protein; higher = weaker binding; RNA-MaP array
Procedure, shortened: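 Designed RNAs were transcribed on an Illumina sequencing chip from sequenced DNA templates. They were incubated at room temperature with fluorescently labeled MS2 coat protein at 1.5 nM to 3 μM, for 0.8–1.5 h at the lowest to 10–20 min at the highest concentrations, in Tris-HCl pH 7.5 buffer with KCl, MgCl2, BSA, DTT, tRNA and Tween20, with or without input ligand. Apparent Kd is the median of per-cluster binding-curve fits. Designs measured on fewer than 10 clusters were excluded.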

[1] = designed as: ON switch for flavin mononucleotide, no ligand
[2] = ligand present: flavin mononucleotide, designed as: ON switch for flavin mononucleotide
[3] = designed as: OFF switch for flavin mononucleotide, no ligand
[4] = ligand present: flavin mononucleotide, designed as: OFF switch for flavin mononucleotide
[5] = designed as: ON switch for theophylline, no ligand
[6] = ligand present: theophylline, designed as: ON switch for theophylline

| Sequence | apparent Kd [1] [nM] | apparent Kd [2] [nM] | apparent Kd [3] [nM] | apparent Kd [4] [nM] | also measured |
| --- | --- | --- | --- | --- | --- |
| CCUUUUAUUAAUGAUACCAGCGUAUUAAGCAUCACCUUGGACAUGAGGAUCACCCAUGUACGCCCUUGGCAGCAUACCACUGGGU |  |  |  |  | apparent Kd (designed as: OFF switch for theophylline, no ligand): 42.5 nM; apparent Kd (ligand present: theophylline, designed as: OFF switch for theophylline): 53.4 nM |
| AGGCUAUGUGAGAAGGCCGAAUGCCUAUAGUGCGGAGGAUAUCAAUCAACAUGAGGAUCACCCAUGUAGCAAAUCGUAGUUCUC | 84.3 | 60.1 |  |  |  |
| GUUACAUGAGGAUCACCCAUGUGGGCUGUAUGUAGCGCACCUGAGGAUAUGGCCCGGAGGUAGGACCAGAAGGCAGCGAAGAGC |  |  | 65.4 | 55.3 |  |
| CUCCCAAACAAGAAGGGCGUCGAGUACGGUGAACUUGCCACAUAACAUGAGGAUCACCCAUGUACGCAGGAUAUUGGAGCGUUU |  |  | 138 | 234 |  |
| GCCAUGUAAGGAUAUCUUAACUUGCAUCACGCGCGGAAUGGAGAGAAGGUACAUGAGGAUCACCCAUGUGAAAA |  |  | 19.8 | 28 |  |
| ACAUACUUGGGAGGAUAUAUGUUCGUACGCUCGAUAGAAGGCCCAGAAGUAUAAGACAUGAGGAUCACCCAUGUGGCAAGCGUU | 11.4 | 8.78 |  |  |  |
| ACUAGGGACCUGACAUGAGGAUCACCCAUGUUCUCGGAUCACAAGGAUAUCCGCACGUACCUGUGGGAGAAGGUGUCGUCCCAC | 26 | 21.8 |  |  |  |
| UGGAAGAUUGAAGGAUAUCCGGUCAAUUAAUAUGGAGAAGGUCAAUAUAUGGACAUGAGGAUCACCCAUGUAGAGUCAACUCGA | 38.5 | 26.8 |  |  |  |
| AUGUUAAGACAGGAUAUCCAAGCUCUAGCGUCAGGAGAAGGGUCAACAUGAGGAUCACCCAUGUGUAGUCUUCG |  |  | 7.48 | 15.2 |  |
| AACGGCUGCGCGUAGGAUAUGGCCCAUCCAACAUGAGGAUCACCCAUGUGCCACGAUGAGACUUCCCAGAAGGACGGUGCGAUGAG | 18.4 | 11.6 |  |  |  |
| AAUAAACAGUAGAAGGCUGAUACCUACAAAAGUCGAAGACAUGAGGAUCACCCAUGUCAGUCAUCAGAGGAUAUACGUGAAUCG | 12.3 | 7.49 |  |  |  |
| UCAAGCAUGGAGAAGGCCCGGGUUGACACGUCGGGAGGAUAUCCAGACUCACAUGAGGAUCACCCAUGUUAUUGCGGCGACUCC |  |  | 40.3 | 57 |  |
| GAAUCUACAAACGAUACCAGAUCCGGCUGCCACAUGAGGAUCACCCAUGUCUAGCGACUCAUCCCUUGGCAGCGUGUGCAUCCCG |  |  |  |  | apparent Kd [5]: 508 nM; apparent Kd [6]: 781 nM |
| UGAGCAUCCCAGAAGGAUAUAUGGUCGUAAACAUGAGGAUCACCCAUGUUCCAUUUAGGACUCAAAUAGAAGGUCUCGGGCCAGAC | 13.6 | 11.7 |  |  |  |
| GUACAGGAGGAAGGAUAUAAUGCACAUGAGGAUCACCCAUGUAAGAGGAAAUCACCAUAACUGAUUUAGAAGGACCAGCAAAAC |  |  | 12 | 11.3 |  |
| UGUCCCACGCAAGUACAUGAGGAUCACCCAUGUCUGAACCAGAGAAGGAGAGUUAUACUGGAAAUCUAGGAUAUCUGACAGACU |  |  | 43.3 | 50.5 |  |
| UACCGGUGACUCGAUACCAGUCCUCUAAAAUACAUGAGGAUCACCCAUGUAACCUUCCCAGACCCUUGGCAGCGACACAUGGAUA |  |  |  |  | apparent Kd [5]: 145 nM; apparent Kd [6]: 38.2 nM |
| CACUGACAUGAGGAUCACCCAUGUCUCCUGCUUGUAGGAUAUAGGUGGUCGCUGGACAGUCUAGAAGGACAUGUAA | 54.7 | 49.5 |  |  |  |
| CCGGGCAGUUUAGGAUAUACACGUGAUUCAUGCGUAGAAGGAAAUCACAGAAUAGUUUCCUGGACAUGAGGAUCACCCAUGUAG | 252 | 147 |  |  |  |
| ACAAUAAAUCAAGGAUAUGAACGAAGCAAGUGAUCAGAAGGUGAAAUAAACCCAUAAACUCCAACAUGAGGAUCACCCAUGUGA | 54 | 35.5 |  |  |  |
| GAAUGGAAACUAGGAUAUCGGCAGGAGCGGGAGCGAGAAGGAGUUUACUCGGUAUACAUGAGGAUCACCCAUGUGGGUGUGCUG |  |  | 294 | 252 |  |
| ACCCACAGAGGAUAUACAGCGAAACCUCAUAUUAAAUAUUCACAUGAGGAUCACCCAUGUAGAAGGCUGGAGAA |  |  | 10.9 | 38.8 |  |
